From PubChem
Lmaj promast: Leishmania major promastigote growth inhibition; Leishmania major promastigotes, resazurin fluorescence viability; inhibition, % at 10 µM; 200,000 tested, 9% active; AID 1063; in the data active means inhibition above about 50%;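 further: promastigotes grown with compound for 44 hours at 28 °C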
MT stabilize HCS: microtubule stabilizers in HeLa cells; AID 2205; % tubulin-high responders, % at 10 µM; HeLa tubulin immunostaining HCS, 24 h; share of cells brighter than vehicle mean+2SD; 200,000 tested, 0.83% active;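 active means plate Z-score above 3 for both tubulin-high and condensed-nucleus cell shares, with cell loss under 80%, at 10 µM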;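 further: anti alpha tubulin signal scored within the nucleus-defined area of each cell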
HSV replic up: increases HSV replication in cells. HSV replication augmentation in cells, fold increase. maximum fold increase. 220,000 tested, 0.005% active; in the data active means maximum fold increase above about 1.5; inconclusive means no clear call, values can overlap the other calls; tested in PC3 cells
Dynein transport: blocks dynein driven cargo transport along microtubules | 220,000 tested, 0.47% active | AID 1381 | 3617.4 mouse cells, GR-EGFP nuclear translocation imaging; test concentration mostly 20 µM; stimulated with dexamethasone, 1 µM; active compounds read low | z-score, hits read low;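 active means plate z-score of nuclear minus cytoplasmic receptor signal below a set negative limit, without overly bright fluorescence or cell loss, cut at about -3.5 in these data, passing the limit was not always enough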;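 further: z-score of nuclear minus cytoplasmic ring GR-EGFP intensity difference per well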
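medium = tetracycline-free induction medium containing charcoal-stripped FBS | probe or stimulus = dexamethasone, 1.0 µM final | timing = 48 h induction, then 1 h compound, then 30 min agonist, 37 °C | detection = automated 10x imaging of fixed Hoechst-stained cells | read-out basis = nuclear versus cytoplasmic GR-EGFP signal, averaged per well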
bCat nuc transl: beta-catenin nuclear translocation modulation. 190,000 tested, 0.3% active. nuclear translocation activity, % at 5 µM. HeLa beta-catenin nuclear translocation, immunofluorescence imaging;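 active means nuclear translocation activity above 50% at 5 µM, with a well cell count of 50 or more; inconclusive means wells under 50 cells across six images, flagged as toxic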;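 further: per-cell ratio of nuclear to cytoplasmic median beta-catenin stain intensity; plate controls were DMSO negative control for no effect and GSK-3 inhibitor IX positive control for full effect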
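Test system: HeLa cells, endogenous beta-catenin; Compound: single 5 µM dose plus 0.02–20 µM confirmation series; Times: compound exposure 24 h at 37°C; Signal: fluorescence imaging of beta-catenin antibody stain plus DAPI; Read-out: % activation, nuclear-to-cytoplasmic median beta-catenin signal ratio per cell.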
Dynein confirm: dynein cargo transport inhibition, confirmation | shares compounds with Dynein transport | 3617.4 GR-EGFP nuclear translocation imaging, dexamethasone-induced | calls only at 20 µM | 1,000 tested, 69% active | AID 463116;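 active means inhibition of receptor movement into the nucleus at or above a set limit in both runs, with normal cell brightness and cell count; inconclusive means limit reached in only one run, brightness and count normal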;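 further: dexamethasone at 1 µM final in well for 30 min; nuclear minus cytoplasmic GR-EGFP mean intensity difference in channel 2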
* marks the source's active call; other numbers are inactive results; i = inactive; ? = inconclusive; / = no result shown; + = active, no number. Rows were chosen to be rich in hits. Some 8.9% of all compounds tested hit in one or more screens of this group.

SMILES | Lmaj promast | MT stabilize HCS | HSV replic up | Dynein transport | bCat nuc transl | Dynein confirm
O=C(CCn1cccc1)Nc1nccs1 | -2.6 | 2.2 | i | -0.171 | -3.2 | /
Cc1cc(C2=CC(C)(c3cc(C)oc3C)Nc3nc(C(F)(F)F)nn32)c(C)o1 (stereo unspecified) | 3.1 | 4.1 | i | -6.1* | 0.5 | +
COC(=O)CCC(=O)OC1(C)C(=O)C=C2C=C(C3CC3)N(C3CCCC3)C=C2C1=O (stereo unspecified) | / | / | i | -0.375 | 0.2 | /
CCCN=Cc1sc2ccc(OCC)cc2c1O | 4.5 | 4.3 | i | -0.118 | -2.9 | /
CC1CCN(S(=O)(=O)N2CCC(C(=O)NC3CCCC3)CC2)CC1 | -0.6 | 2.3 | i | -0.892 | 1.3 | /
CCOC(=O)C1(CCCc2ccccc2)CCN(C(=O)C2=C(C)OCCO2)CC1 | 31.8 | 5.7 | i | -3.54* | 2.5 | ?
O=[N+]([O-])c1c(NCCCO)cc(SCc2ccco2)c2nonc12 | 15.1 | 6.1 | i | -3.52* | 0.3 | +
CCOC(=O)CSC1=NC(=O)/C(=C\c2ccc(Cl)cc2)S1 | -7.5 | 1.2 | i | -4.05* | -3.8 | i
CCCNC(=O)Cn1c(=O)/c(=C\c2ccc(-c3ccc([N+](=O)[O-])cc3)o2)s/c1=C\C(=O)C(C)(C)C | 73.1* | 9.4 | ? | -4.95 | 1.3 | +
Cc1c(N2C(=O)CS/C2=N\N=C\c2ccccc2O)c(=O)n(-c2ccccc2)n1C | -2.8 | 1.3 | i | -0.295 | 4.3 | /
Cc1ccc(-c2[nH]c(-c3ccc(C(=O)O)cc3)nc2-c2ccccc2)cc1 | 37.7 | 2.7 | i | 0.454 | -2.9 | /
CCN(Cc1ccncc1)C(=S)Nc1ccc(Cl)cc1 | -4.7 | 4.1 | i | -0.096 | -0.5 | /
Cc1ccc(CN=Cc2[nH]c3ccc(Br)c(Cl)c3c2O)cc1 | 22.8 | 1.7 | i | -4.26 | -2.5 | +
CCOC(=O)c1c(NC(=O)/C=C\C(=O)O)sc(C)c1-c1ccccc1 | -1.3 | 6.3 | i | -3.52* | 0.0 | +
COC(=O)c1ccc(Oc2ccc3nnc(C)n3n2)cc1 | -1.7 | 5.5 | i | -0.00207 | -1.6 | /
CCC(C)(C)NC(=O)C(c1ccc(F)cc1)N(Cc1ccc(OC)cc1)C(=O)c1cnccn1 (stereo unspecified) | 35.2 | 1.4 | i | -0.0394 | 0.2 | /
CCc1cccc(N=c2c([N+](=O)[O-])nn(-c3ccc(Cl)cc3)n2O)c1 | 37.3 | 2.0 | i | 1.36 | -1.1 | /
C=CCn1c(C)cc(C(=O)Cn2ncc(Cl)c(Cl)c2=O)c1C | 86.5* | 2.9 | i | -4.58* | -1.5 | +
N/C(=N\OC(=O)C12CC3CC(CC(C3)C1)C2)c1ccccc1 | 13.5 | 3.1 | i | 0.754 | -2.6 | /
Cc1noc(C)c1COC(=O)Cc1ccc(Cl)c(Cl)c1 | -4.1 | 2.4 | / | -0.471 | -3.8 | /
CC1=CC(=Nc2c(C)n(C)n(-c3ccccc3)c2=O)C=CC1=O | / | / | i | -3.67* | 0.6 | +
CCOC(=O)c1c(C)oc2c1c(C(c1ccncc1)N1CCOCC1)c(O)c1ccccc12 (stereo unspecified) | 72.7* | 5.2 | i | -3.54* | / | i
Cc1ccc(N(CCC#N)C(=O)CCl)cc1C | 79.4* | 4.2 | i | -4.39* | 3.6 | +
COc1cc(N2CCCC2)c(OC)cc1/C=C1/NC(=S)NC1=O | 96.4* | 4.5 | ? | -4.39 | 3.8 | i
CCC(=O)NCC(c1ccco1)N1CCN(c2ccc(OC)cc2)CC1 (stereo unspecified) | -2.5 | 3.5 | i | 0.238 | -1.2 | /
SMILES | Lmaj promast | MT stabilize HCS | HSV replic up | Dynein transport | bCat nuc transl | Dynein confirm
O=C(N/N=C/c1ccc(N2CCCCC2)o1)c1ccccc1 | 13.6 | 2.0 | i | -3.77* | -4.9 | i
CCOC(=O)C1=C(Cc2ccc(OC)cc2)C(=O)c2ccccc2C1=O | 24.3 | 44.7* | / | -6.07 | 2.2 | +
CNC(=O)COC(=O)c1ccccc1C(=O)c1ccc(Cl)c([N+](=O)[O-])c1 | 4.7 | 3.5 | i | -4.3* | 4.2 | +
O=[N+]([O-])c1c(NCCCO)cc(Sc2ccc(Cl)cc2)c2nonc12 | -3.8 | 2.3 | i | -4.68* | -2.4 | +
Cc1nn(C)c(C)c1/C=C/C(=O)c1ccccc1 | 22.2 | 3.4 | i | -1.24 | -3.3 | /
COc1ccccc1CNc1cc(C)ccc1C | 4.7 | 1.4 | i | 0.823 | -3.4 | /
